Measurements as given in ChEMBL document CHEMBL4033779 (J Med Chem, 2018).
Values after ≈ are worked out from the molar mass of the structure shown. Values belong to the compound of their own block, whether it stands above or below them.

Key:
[1] = tested on: Human immunodeficiency virus 1; experiment: Antiviral activity against HIV 1 isolate JRFL by single cycle infectivity assay; type: functional; settings: Human immunodeficiency virus 1, isolate JRFL
In short: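 HEK293T producer cells cotransfected with a proviral HIV-1 LAI-Δenv-luc plasmid (firefly luciferase in place of env) and an LTR-driven JR-FL env plasmid. The resulting pseudotyped virions complete only one replication round; infection is read out as luciferase signal.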

[2] = Aqueous solubility of the compound at pH 7.4; type: physicochemical
[3] = Oral bioavailability in rat at 1 mg/kg; type: ADME, organism-based; settings: in vivo
In short: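 Rat oral dosing at 1 mpk as a nanosuspension.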

[4] = Oral bioavailability in cynomolgus monkey at 10 mg/kg; type: ADME, organism-based, Macaca fascicularis; settings: in vivo
In short: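 Oral dose of 10 mpk given as a solution in PEG 400/ethanol.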

[5] = Aqueous solubility of the compound; type: physicochemical; settings: buffer
[6] = Dissociation constant, pKa of the compound; type: physicochemical
[7] = Protein binding in human plasma; type: ADME, cell-free; settings: read-out: PPB (converted)
[8] = Competitive inhibition of soluble CD4 binding to HIV-1 gp120 after 2 hrs by ELISA; set-up: species or system Human immunodeficiency virus 1
[9] = tested on: Human immunodeficiency virus 1; experiment: Antiviral activity against HIV-1 NL4 - 3 infected in human MT2 cells harboring CXCR4 co-receptor after 4 to 6 days; type: functional, cell-based; settings: Human immunodeficiency virus 1, NL4 - 3, MT2
[10] = tested on: Human immunodeficiency virus 1; experiment: Antiviral activity against HIV1 infected in human assessed as decrease in viral load in plasma at 1800 mg bid measured on day 8; type: functional
In short: (§1)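 Eight-day monotherapy in HIV-1-infected subjects: 800 or 1800 mg given BID with a high-fat meal (n = 12 per arm, placebo n = 6). Plasma viral load was measured on day 8 and reported as mean decline in log10 copies/mL.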

[11] = tested on: Human immunodeficiency virus 1; experiment: Antiviral activity against HIV-1 LAI infected in human MT2 cells harboring CXCR4 co-receptor after 4 to 6 days; type: functional, cell-based; settings: Human immunodeficiency virus 1, LAI
[12] = tested on: Human immunodeficiency virus 1; experiment: Antiviral activity against HIV-1 SF-162 infected in human PM1 cells harboring CCR5 co-receptor after 4 to 6 days by p24 ELISA; type: functional, cell-based; settings: Human immunodeficiency virus 1, SF-162
[13] = tested on: Human immunodeficiency virus 1; experiment: Inhibition of [3H]BMS-488043 binding to HIV-1 isolate JRFL gp120 assessed as dissociation half life incubated for 60 mins followed by CD4 addition by scintillation counting method
[14] = Inhibition of [3H]BMS-488043 binding to HIV-1 isolate JRFL gp120 after 60 mins by scintillation counting method; set-up: species or system Human immunodeficiency virus 1
[15] = tested on: Human immunodeficiency virus 1; experiment: Antiviral activity against HIV-1 89.6 infected in human PM1 cells harboring dual co-receptors after 4 to 6 days by p24 ELISA; type: functional, cell-based; settings: Human immunodeficiency virus 1, 89.6, PM1
[16] = tested on: Human immunodeficiency virus 1; experiment: Antiviral activity against HIV-1 RF infected in human MT2 cells harboring CXCR4 co-receptor after 4 to 6 days; type: functional, cell-based; settings: Human immunodeficiency virus 1, RF
[17] = Half life in human administered as capsule; type: ADME; settings: po
[18] = tested on: Human immunodeficiency virus 1; experiment: Antiviral activity against HIV-1 3B infected in human MT2 cells harboring CXCR4 co-receptor after 4 to 6 days; type: functional, cell-based; settings: Human immunodeficiency virus 1, 3B
[19] = tested on: Human immunodeficiency virus 1; experiment: Inhibition of [3H]BMS-488043 binding to HIV-1 isolate JRFL gp120 assessed as association half life after 60 mins by scintillation counting method
[20] = tested on: Human immunodeficiency virus 1; experiment: Antiviral activity against HIV1 infected in human assessed as decrease in viral load in plasma at 800 mg bid measured on day 8; type: functional; in short: as §1
[21] = tested on: Human immunodeficiency virus 1; experiment: Antiviral activity against HIV-1 Bal infected in human PM1 cells harboring CCR5 co-receptor after 4 to 6 days by p24 ELISA; type: functional, cell-based; settings: Human immunodeficiency virus 1, Bal
[22] = tested on: Human immunodeficiency virus 1; experiment: Antiviral activity against HIV-1 JR-FL infected in human PM1 cells harboring CCR5 co-receptor after 4 to 6 days by p24 ELISA; type: functional, cell-based; settings: Human immunodeficiency virus 1, JR-FL
[23] = tested on: Human immunodeficiency virus 1; experiment: Antiviral activity against HIV-1 isolate MN infected in human MT2 cells harboring CXCR4 co-receptor after 4 to 6 days; type: functional, cell-based; settings: Human immunodeficiency virus 1, isolate MN
Rattus norvegicus = experiment: Oral bioavailability in rat assessed as 1-(4-benzoylpiperazin-1-yl)-2-(4-methoxy-7-(3-methyl-1H-1,2,4-triazol-1-yl)-1H-pyrrolo[2,3-c]pyridin-3-yl)ethane-1,2-dione level; type: ADME, organism-based; settings: in vivo
Homo sapiens [24] = species: Homo sapiens; experiment: Half life in human assessed as 1-(4-benzoylpiperazin-1-yl)-2-(4-methoxy-7-(3-methyl-1H-1,2,4-triazol-1-yl)-1H-pyrrolo[2,3-c]pyridin-3-yl)ethane-1,2-dione level; type: ADME
[25] = Aqueous solubility of the compound at pH 1.5 to 8.2; type: physicochemical
In short: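 Aqueous solubility measured over pH 1.5−8.2 at room temperature.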

Rhesus monkey = experiment: Oral bioavailability in monkey assessed as 1-(4-benzoylpiperazin-1-yl)-2-(4-methoxy-7-(3-methyl-1H-1,2,4-triazol-1-yl)-1H-pyrrolo[2,3-c]pyridin-3-yl)ethane-1,2-dione level; type: ADME, organism-based, Macaca mulatta; settings: in vivo
Canis familiaris = experiment: Oral bioavailability in dog assessed as 1-(4-benzoylpiperazin-1-yl)-2-(4-methoxy-7-(3-methyl-1H-1,2,4-triazol-1-yl)-1H-pyrrolo[2,3-c]pyridin-3-yl)ethane-1,2-dione level; type: ADME, organism-based, Canis lupus familiaris; settings: in vivo
[26] = tested on: Simian immunodeficiency virus; experiment: Antiviral activity against SIV; type: functional
[27] = tested on: Human immunodeficiency virus 2; experiment: Antiviral activity against HIV2; type: functional
[28] = Solubility of the compound in acetonitrile; type: physicochemical
Homo sapiens [29] = species: Homo sapiens; experiment: Tmax in human assessed as 1-(4-benzoylpiperazin-1-yl)-2-(4,7-dimethoxy-1H-pyrrolo[2,3-c]pyridin-3-yl)ethane-1,2-dione level; type: ADME
In short: (§2)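 Healthy volunteers received the phosphonooxymethyl prodrug orally over 25 to 800 mg. Plasma levels of the released parent were followed to derive tmax and t1/2.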

Homo sapiens [30] = species: Homo sapiens; experiment: Half life in human assessed as 1-(4-benzoylpiperazin-1-yl)-2-(4,7-dimethoxy-1H-pyrrolo[2,3-c]pyridin-3-yl)ethane-1,2-dione level; type: ADME; in short: as §2
[31] = tested on: Human immunodeficiency virus 1; experiment: Antiviral activity against HIV-1 subtype B by p24 ELISA; type: functional; settings: Human immunodeficiency virus 1, subtype B
[32] = tested on: Human immunodeficiency virus 1; experiment: Antiviral activity against HIV-1 subtype A by p24 ELISA; type: functional; settings: Human immunodeficiency virus 1, subtype A
[33] = tested on: Human immunodeficiency virus 1; experiment: Antiviral activity against HIV-1 isolate CRF01_AE by p24 ELISA; type: functional; settings: Human immunodeficiency virus 1, isolate CRF01_AE
[34] = tested on: Human immunodeficiency virus 1; experiment: Antiviral activity against HIV-1 subtype F by p24 ELISA; type: functional; settings: Human immunodeficiency virus 1, subtype F
[35] = tested on: Human immunodeficiency virus 1; experiment: Antiviral activity against HIV-1 F1 by p24 ELISA; type: functional; settings: Human immunodeficiency virus 1, F1
[36] = Oral bioavailability in rat dosed as suspension; type: ADME, organism-based; settings: in vivo
[37] = tested on: Human immunodeficiency virus 1; experiment: Antiviral activity against HIV-1 isolate CRF02_AG by p24 ELISA; type: functional; settings: Human immunodeficiency virus 1, isolate CRF02_AG
[38] = Aqueous solubility of the compound at pH 2 to 9; type: physicochemical
[39] = tested on: Human immunodeficiency virus 1; experiment: Antiviral activity against HIV-1 isolate CRF_BF by p24 ELISA; type: functional; settings: Human immunodeficiency virus 1, isolate CRF_BF
[40] = tested on: Human immunodeficiency virus 1; experiment: Antiviral activity against HIV-1 subtype C by p24 ELISA; type: functional; settings: Human immunodeficiency virus 1, subtype C
Cytochrome P450 3A4 = Cytochrome P450 3A4 (Homo sapiens, UniProt P08684); experiment: Inhibition of CYP3A4 (unknown origin); type: ADME
Sequence of Cytochrome P450 3A4 (P08684 whole entry): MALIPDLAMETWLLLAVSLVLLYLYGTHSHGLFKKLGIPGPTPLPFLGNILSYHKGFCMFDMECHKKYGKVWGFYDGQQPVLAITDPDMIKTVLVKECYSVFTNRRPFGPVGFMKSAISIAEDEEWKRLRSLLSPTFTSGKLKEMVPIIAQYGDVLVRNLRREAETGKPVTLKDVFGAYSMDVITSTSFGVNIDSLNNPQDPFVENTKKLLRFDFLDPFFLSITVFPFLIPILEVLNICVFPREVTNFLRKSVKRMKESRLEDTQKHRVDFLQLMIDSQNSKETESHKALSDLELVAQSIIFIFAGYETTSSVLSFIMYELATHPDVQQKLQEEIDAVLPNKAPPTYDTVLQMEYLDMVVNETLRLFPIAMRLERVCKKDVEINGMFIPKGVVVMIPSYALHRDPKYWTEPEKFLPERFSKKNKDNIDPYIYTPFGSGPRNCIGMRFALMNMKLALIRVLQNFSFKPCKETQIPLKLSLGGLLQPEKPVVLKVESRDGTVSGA

Compound: COc1ccnc2[nH]cc(C(=O)C(=O)N3CCN(C(=O)c4ccccc4)C[C@H]3C)c12
pKa [6]: 2.9 to 9.6
fraction unbound [7]: 0.27
IC50 [8]: 100 nM

Compound: COc1ncc(OC)c2c(C(=O)C(=O)N3CCN(C(=O)c4ccccc4)CC3)c[nH]c12
EC50 [9]: 17.4 nM
pKa [6]: 2.9 to 9.3
Activity [10]: 0.96 log10/ml
EC50 [11]: 4.1 nM
EC50 [12]: 4.7 nM
T1/2 [13]: 0.717 h
Kd [14]: 19.1 nM
EC50 [15]: ≥ 871 nM
fraction unbound [7]: 0.05
EC50 [16]: > 2000 nM
half-life [17]: 10 h
EC50 [18]: 160 nM
T1/2 [19]: 2 to 3 min
Activity [20]: 0.72 log10/ml
IC50 [8]: 87 nM
EC50 [21]: 23 nM
EC50 [22]: 3 nM
EC50 [23]: > 1000 nM

Compound: COc1cnc(-n2cnc(C)n2)c2c1c(C(=O)C(=O)N1CCN(C(=O)c3ccccc3)CC1)cn2COP(=O)(O)O.NC(CO)(CO)CO [FOSTEMSAVIR TROMETHAMINE]
bioavailability (Rattus norvegicus): 80 to 122%
t1/2 (Homo sapiens [24]): 1.5 h
solubility [25]: > 11000 µg/mL
bioavailability (Rhesus monkey): 80 to 122%
Activity [20]: <1 log10/ml
bioavailability (Canis familiaris): 80 to 122%

Compound: O=C(C(=O)N1CCN(C(=O)c2ccccc2)CC1)c1c[nH]c2ccccc12
EC50 [26]: > 200000 nM
EC50 [27]: > 200000 nM

Compound: COc1cnc(OC)c2c1c(C(=O)C(=O)N1CCN(C(=O)c3ccccc3)CC1)cn2COP(=O)(O)O.NCCCC[C@H](N)C(=O)O
Tmax (Homo sapiens [29]): 0.5 to 1 h
t1/2 (Homo sapiens [30]): 1.5 h

Compound: COc1cnc(-n2cnc(C)n2)c2[nH]cc(C(=O)C(=O)N3CCN(C(=O)c4ccccc4)CC3)c12
EC50 [1]: 0.14 nM
EC50 [9]: 2.2 nM
EC50 [31]: 0.34 nM
EC50 [11]: 0.7 nM
EC50 [12]: 0.5 nM
EC50 [32]: 2.24 nM
T1/2 [13]: 7.63 h
EC50 [15]: 57.6 nM
EC50 [16]: > 2000 nM
EC50 [33]: > 100 nM
EC50 [34]: 0.1 nM
EC50 [35]: 3.75 nM
bioavailability [36]: 52%
EC50 [37]: 1.77 nM
solubility [38]: 20 µg/mL (≈ 42.2 µM)
EC50 [39]: 3.09 nM
EC50 [40]: 1.14 nM
EC50 [21]: 1.7 nM
EC50 [22]: 0.4 nM

Next, values leading:

EC50 [1]: 1.3 nM
Compound: O=C(C(=O)N1CCN(C(=O)c2ccccc2)CC1)c1c[nH]c2c(-c3ncon3)ncc(F)c12

solubility [2]: 7 µg/mL (≈ 15.6 µM)
Compound: O=C(C(=O)N1CCN(C(=O)c2ccccc2)CC1)c1c[nH]c2c(-n3ccnn3)ncc(F)c12

bioavailability [3]: 4%
bioavailability [4]: 100%
solubility [5]: 5 µg/mL (≈ 13.2 µM)
Compound: O=C(C(=O)N1CCN(C(=O)c2ccccc2)CC1)c1c[nH]c2cccc(F)c12

EC50 [1]: 0.41 nM
Compound: COc1cnc(-n2cc(C)cn2)c2[nH]cc(C(=O)C(=O)N3CCN(C(=O)c4ccccc4)CC3)c12

solubility [28]: < 500 µg/mL
Compound: COc1cnc(Br)c2[nH]cc(C(=O)C(=O)N3CCN(C(=O)c4ccccc4)CC3)c12

EC50 [1]: 0.11 nM
Compound: COc1cnc(-n2ccc(C)n2)c2[nH]cc(C(=O)C(=O)N3CCN(C(=O)c4ccccc4)CC3)c12

EC50 [1]: 0.78 nM
Compound: COc1cnc(-n2ccnn2)c2[nH]cc(C(=O)C(=O)N3CCN(C(=O)c4ccccc4)CC3)c12

EC50 [1]: 0.21 nM
IC50 (Cytochrome P450 3A4): 1000 nM
Compound: COc1cnc(-n2cncn2)c2[nH]cc(C(=O)C(=O)N3CCN(C(=O)c4ccccc4)CC3)c12
